Data reported in ChEMBL document CHEMBL1141506, “Synthesis and cytotoxic activity of a new series of topoisomerase I inhibitors” (Bioorg Med Chem Lett, 2008).
Calls of active or inactive are those of the source. No cut-off for these calls is given here.

Key:
NCI-H460 = experiment: Cytotoxicity against human NCI-H460 cells after 1 hr; assay type: functional, cell-based; details: NCI-H460, 1 h
Summary of the method: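 Cells harvested at 72 h and counted by Coulter counter. IC50 is the concentration giving 50% less growth than untreated control, as mean of three assays.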

[1] = target: T1, DNA topoisomerase 1 (Homo sapiens) (UniProt P11387); experiment: Inhibition of human recombinant topoisomerase 1 assessed as DNA plasmid relaxation after 30 mins
T1 sequence (whole entry): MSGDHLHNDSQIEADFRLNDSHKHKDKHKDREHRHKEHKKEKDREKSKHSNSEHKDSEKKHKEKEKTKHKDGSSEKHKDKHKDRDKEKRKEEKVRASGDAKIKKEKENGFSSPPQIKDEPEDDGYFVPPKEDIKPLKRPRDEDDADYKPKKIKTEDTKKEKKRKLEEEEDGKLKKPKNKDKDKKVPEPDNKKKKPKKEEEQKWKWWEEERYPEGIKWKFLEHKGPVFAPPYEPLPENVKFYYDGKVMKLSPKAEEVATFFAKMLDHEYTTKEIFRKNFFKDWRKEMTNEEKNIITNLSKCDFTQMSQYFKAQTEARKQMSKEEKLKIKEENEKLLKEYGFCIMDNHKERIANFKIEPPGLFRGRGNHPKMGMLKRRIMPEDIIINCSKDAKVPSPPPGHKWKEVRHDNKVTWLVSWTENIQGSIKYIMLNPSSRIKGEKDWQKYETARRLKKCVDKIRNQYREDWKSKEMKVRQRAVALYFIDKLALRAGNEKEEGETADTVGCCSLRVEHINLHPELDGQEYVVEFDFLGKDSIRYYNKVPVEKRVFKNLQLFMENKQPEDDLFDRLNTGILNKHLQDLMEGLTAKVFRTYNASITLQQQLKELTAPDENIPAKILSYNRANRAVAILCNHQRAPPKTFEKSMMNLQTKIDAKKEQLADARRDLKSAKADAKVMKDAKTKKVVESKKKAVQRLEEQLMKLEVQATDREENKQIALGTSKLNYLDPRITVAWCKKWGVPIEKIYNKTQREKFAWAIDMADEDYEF
Summary of the method: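 Supercoiled pBR322 DNA (200 ng) with purified topo I in 20 mM Tris–HCl pH 7.6, 150 mM KCl, 5 mM MgCl2, 0.1 mM EDTA, 0.1 mM DTT, 0.5 µg/ml BSA. Compound at 1, 10, 50 µM, 30 min at 37 °C. Stopped with SDS/proteinase K at 42 °C for 45 min. Run on 0.8% agarose, ethidium bromide stained.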

[2] = target: T1, DNA topoisomerase 1 (Homo sapiens); experiment: Effect on stabilization of human recombinant topoisomerase 1-mediated DNA cleavage after 30 mins
Summary of the method: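 3'-end-labelled 751-bp BamHI–EcoRI SV40 DNA fragment (20,000 cpm/sample) with 640 ng full-length human recombinant topo I. Buffer: 10 mM Tris–HCl pH 7.6, 150 mM KCl, 5 mM MgCl2, 15 µg/ml BSA, 0.1 mM DTT. Drug at 1, 10, 50 µM, 30 min at 37 °C. Stopped with 0.5% SDS/0.3 mg/ml proteinase K, 45 min at 42 °C. Denaturing 8% polyacrylamide gel.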

SMILES	IC50 (NCI-H460)	Activity [1]	Activity [2]
Cc1cc(=O)c2c(O)cc3c(c2o1)C(=O)c1c(O)cc(O)cc1C3=O [TOPOPYRONE C]	29.5 µM	–	–
O=C1c2cccc(O)c2C(=O)c2c1ccc1c(=O)cc(-c3ccccc3)oc21	7.06 µM	–	–
CC[C@@]1(O)C(=O)OCc2c1cc1n(c2=O)Cc2cc3c(CN(C)C)c(O)ccc3nc2-1 [TOPOTECAN]	1.18 µM	–	–
Cc1oc2c3c(ccc2c(=O)c1Br)C(=O)c1ccc(Br)c(O)c1C3=O	4.95 µM	inactive	–
COc1cccc2c1C(=O)c1c(ccc3c(=O)cc(C)oc13)C2=O	> 260 µM	–	–
Cc1cc(=O)c2ccc3c(c2o1)C(=O)c1c(O)cccc1C3=O	5.5 µM	inactive	Active
COc1cc(OC)c2c(c1)C(=O)c1cc(OC)c3c(=O)cc(C)oc3c1C2=O	> 100 µM	–	–
COc1cccc2c1C(=O)c1c(ccc3c(=O)cc(-c4ccccc4)oc13)C2=O	> 100 µM	–	–
Cc1cc(=O)c2ccc3c(c2o1)C(=O)c1c(OCCN(C)C)cccc1C3=O	7.15 µM	–	–
COc1cccc2c1C(=O)c1c(OCCN(C)C)cccc1C2=O	> 100 µM	–	Active
Cc1cc(=O)c2ccc3c(c2o1)C(=O)c1c(O)ccc([N+](=O)[O-])c1C3=O	9.1 µM	–	–
COc1cccc2c1C(=O)c1c(O)ccc([N+](=O)[O-])c1C2=O	160 µM	–	Active
Cc1oc2c3c(ccc2c(=O)c1Br)C(=O)c1cccc(O)c1C3=O	6.5 µM	–	–
COc1cccc2c1C(=O)c1c(O)cccc1C2=O	> 100 µM	–	Active
